Results as given in article PMC4436074 (mBio, 2015).
Counter-ions that a name gives are not always drawn. Like-named read-outs stand apart in the source and are kept apart here.

Columns and labels:
RopB = assay: PspeB-luxAB reporter, NZ131; assay type: cell-based, S. pyogenes; conditions: C medium; 10 µM CsA or valspodar; 300 mM NaCl
In short: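 PspeB-luxAB reporter (speB upstream region–luxAB, integrated) grown in C medium to exponential phase (OD600 0.1). Test compound added at 10 µM; 300 mM NaCl used as the suppressing condition. Decanal vapour supplied; 37°C with shaking. OD600 and luminescence read every 15 min for 8 h; relative luminescence taken as maximum cps/OD600.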

Rgg3 = assay type: binding, Streptococcus pyogenes; conditions: HTS, duplicate; 0.1 µl of 10 mM compound in 30 µl; 180 nM His6-Sumo-Rgg3, 10 nM FITC-SHP2-C8
In short: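 Approved-drug library (1,280 compounds, DMSO stocks) pinned into assay mix of 1× PBS, 0.1 mg/ml BSA, 0.01% Triton X-100 and 5 mM DTT. Plates were shaken 20 s, then held 15 min at room temperature, and polarization was read at ex 485/em 535 nm. Each plate had 32 DMSO negative-control wells and 32 unlabeled SHP2-C8 (1 mM stock) positive-control wells. % inhibition was scaled between the per-plate control means, and plate Z′ was computed.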

ComR [1] = target: T1, ComR (Streptococcus mutans serotype c, UniProt Q8DWI6); assay type: binding, S. mutans; conditions: read-out: ComR Avg % inhibition
T1 sequence (Q8DWI6 1-304): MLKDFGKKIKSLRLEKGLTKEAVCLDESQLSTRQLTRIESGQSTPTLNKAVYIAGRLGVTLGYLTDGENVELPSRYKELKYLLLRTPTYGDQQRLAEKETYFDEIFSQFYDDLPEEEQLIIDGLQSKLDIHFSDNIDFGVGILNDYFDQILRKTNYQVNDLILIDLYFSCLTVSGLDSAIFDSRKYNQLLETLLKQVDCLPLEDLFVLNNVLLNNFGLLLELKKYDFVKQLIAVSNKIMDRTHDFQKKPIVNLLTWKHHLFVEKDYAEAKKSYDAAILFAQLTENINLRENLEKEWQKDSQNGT

[2] = system: Rgg2/3-regulated promoter Pshp2-luxAB (BNL148); assay: Pshp2-luxAB luciferase reporter assay, strain BNL148, sSHP2-C8 induced; assay type: cell-based, S. pyogenes; conditions: for inhibition of SHP-induced light production (transcription): 10 µM compound with 10 nM SHP2-C8, BNL148; for IC50: Streptococcus pyogenes
S. pyogenes cultures = assay: Bacterial growth curves; assay type: cell-based; conditions: 10 µM compound with 10 nM sSHP2-C8, 37°C
In short: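 S. pyogenes grown at 37°C in chemically defined medium (CDM) to OD600 0.1, then given 10 nM SHP2-C8 alone or with 10 µM test compound. OD600 read every 30 min for 8 h.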

Rgg2 = assay: Pshp2-luxAB luciferase reporter assay, Δrgg3 strain BNL178; assay type: cell-based, S. pyogenes
In short: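 Pshp2-luxAB reporter strains grown in CDM to exponential phase (OD600 0.1). Cultures dispensed into wells with 10 nM SHP2-C8 alone or with test compound: 10 µM for the Δrgg3 strain BNL178, 5 µM CsA for the other strains. Decanal (1% in mineral oil) supplied as vapour; plate sealed and shaken continuously at 37°C. OD600 and luminescence read every 15 min for 8 h; relative luminescence taken as maximum cps/OD600.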

[3] = system: ComR-XIP QS system, PsigX-luxAB; assay: PsigX-luxAB reporter; assay type: cell-based, S. pyogenes; conditions: 10 µM compound, 100 nM XIP, MGAS315(pWAR200)
In short: (§1)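 PsigX-luxAB reporter strains grown in CDM to OD600 0.1 and incubated with 10 µM test compound plus 100 nM XIP. Decanal (1% in mineral oil) supplied as vapour; sealed plate shaken at 37°C. OD600 and luminescence read every 15 min for 8 h; relative luminescence taken as maximum cps/OD600.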

[4] = system: ComR-XIP QS system, PsigX-luxAB; assay: PsigX-luxAB reporter; assay type: cell-based, S. mutans; conditions: 10 µM compound, 100 nM XIP, UA159(pWAR304)
In short: as §1

[5] = system: S. pyogenes strain NZ131 biofilm; assay: SHP-dependent biofilm assay, crystal violet staining, strain NZ131; assay type: cell-based; conditions: 10 nM SHP2-C8, 20 h
In short: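 NZ131 grown overnight in THY at 30°C, diluted 1:100 into CDM, grown at 37°C to late exponential phase, back-diluted to OD600 0.02 in CDM with 10 nM SHP2-C8 and 2-fold dilutions of test compound (5 to 0.156 µM); 0.1% DMSO controls. At OD600 ~0.1 plated in duplicate, 20 h at 37°C, 5% CO2. Saline wash, dry-fixed, 0.2% crystal violet, A595; ≥3 independent experiments, standard errors.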

[6] = system: Rgg-SHP quorum-sensing pathway, Pshp-luxAB; assay: Pshp-luxAB reporter in S. agalactiae A909; assay type: cell-based; conditions: S. agalactiae (GBS), 5 µM antagonist
In short: (§2)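 Reporter strains carry shp-promoter–luxAB fusions on a pLZ12-spec plasmid: Pshp1520 in GBS A909, Pshp2 in GGS, Pshp3 in S. porcinus. S. porcinus was given synthetic SHP. Strains grown in CDM to OD600 0.1 and exposed to 5 µM antagonist. Decanal (1% in mineral oil) supplied as vapour. OD600 and luminescence read at 37°C every 15 min for 8 h; relative luminescence taken as maximum cps/OD600.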

[7] = system: Rgg-SHP quorum-sensing pathway, Pshp-luxAB; assay: Pshp-luxAB reporter in S. dysgalactiae GGS-LT1; assay type: cell-based; conditions: 5 µM antagonist
In short: as §2

[8] = system: Rgg-SHP quorum-sensing pathway, Pshp-luxAB; assay: Pshp-luxAB reporter in S. porcinus NCTC 10999; assay type: cell-based; conditions: 5 µM antagonist
In short: as §2

ComR [9] = target: T1, ComR; assay type: binding, S. mutans; conditions: competition with FITC-XIP
FITC-XIP (S. mutans) = assay: fluorescence polarisation
[10] = target: FITC-SHP2-C8 (Streptococcus pyogenes); assay: fluorescence polarisation
[11] = target: His6-SUMO-Rgg3 (Streptococcus pyogenes); assay: fluorescence polarisation
[12] = read-out: IC50, luciferase assay dose-response

## [Cl-].[Na+] [NaCl]
RopB
  effect on activation of PspeB (luciferase activity): abolished luciferase activity

## CCCc1nc(C(C)(C)O)c(C(=O)O)n1Cc1ccc(-c2ccccc2-c2nnn[nH]2)cc1 [Olmesartan]
Rgg3
  Rgg3 Avg % inhibition: 73%
ComR [1]
  inhibition: 1%
[2]
  inhibition of SHP-induced light production (transcription): less than 50%

## CC(C)(C)NC(=O)[C@@H]1C[C@@H]2CCCC[C@@H]2CN1C[C@@H](O)[C@H](Cc1ccccc1)NC(=O)[C@H](CC(N)=O)NC(=O)c1ccc2ccccc2n1 [Saquinavir mesylate]
Rgg3
  Rgg3 Avg % inhibition: 84%
ComR [1]
  inhibition: 13%
[2]; [12]
  IC50: > 10000 nM

## CCC(C)(C)C(=O)O[C@H]1C[C@@H](C)C=C2C=C[C@H](C)[C@H](CC[C@@H]3C[C@@H](O)CC(=O)O3)[C@H]21 [Simvastatin]
Rgg3
  Rgg3 Avg % inhibition: 85%
ComR [1]
  inhibition: 10%
[2]
  inhibition of SHP-induced light production (transcription): less than 50%
[2]; [12]
  IC50: > 10000 nM
S. pyogenes cultures
  effect on culture growth: inhibited culture growth

## CCCc1nc2c(C)cc(-c3nc4ccccc4n3C)cc2n1Cc1ccc(-c2ccccc2C(=O)O)cc1 [Telmisartan]
Rgg3
  Rgg3 Avg % inhibition: 99%
ComR [1]
  inhibition: 3%
[2]
  inhibition of SHP-induced light production (transcription): less than 50%

## C/C=C/C[C@@H](C)C(=O)[C@H]1C(=O)N[C@@H](C(C)C)C(=O)N(C)CC(=O)N(C)[C@@H](CC(C)C)C(=O)N[C@@H](C(C)C)C(=O)N(C)[C@@H](CC(C)C)C(=O)N[C@@H](C)C(=O)N[C@H](C)C(=O)N(C)[C@@H](CC(C)C)C(=O)N(C)[C@@H](CC(C)C)C(=O)N(C)[C@@H](C(C)C)C(=O)N1C [Valspodar, [3′-keto-Bmt1-Val2]-cyclosporine]
[2]
  inhibition of SHP-induced light production (transcription): completely abolished light production
[2]; read-out: IC50 (nM), luciferase assay dose-response
  IC50: 252 nM
[2]; [12]
  IC50: 500 nM
Rgg2
  inhibition of transcription in strain with only Rgg2 present: effective at inhibiting transcription
S. pyogenes cultures
  effect on culture growth: do not display toxic effects on GAS growth
[3]
  effect on light production of PsigX-luxAB: not affected
[4]
  effect on light production of PsigX-luxAB: not affected
RopB
  effect on activation of PspeB (luciferase activity): unable to block activation of PspeB
[5]
  concentration sufficient to prevent SHP-dependent biofilm development: 0.312 µM
[6]
  fold inhibition of light production: at least 5 fold
[7]
  fold inhibition of light production: at least 5 fold
[8]; S. porcinus (GES), sSHP stimulated
  fold inhibition of light production: at least 5 fold
[8]; S. porcinus
  effect on the S. porcinus strain (in words): only a moderate effect
ComR [9]
  binding to ComR: did not bind to ComR

## His6-ComR (S. mutans UA159) (receptor)
FITC-XIP (S. mutans)
  Kd: 1000 nM

## His6-SUMO-Rgg3 (receptor)
[10]
  Kd: 160 nM

## DILIIVGG [SHP2-C8 (unlabeled synthetic peptide)]
[11]
  Kd: 220 nM
